PMC7616001 (Journal of medicinal chemistry, 2022)
Like-named read-outs stand apart in the source and are kept apart here.

Columns and labels:
[1] = Cyclic voltammetry; assay type: physicochemical; conditions: acetonitrile, 0.1 M NEt4BF4
[2] = system: ROS level in HeLa cells; test: H2DCF-DA intracellular ROS assay; assay type: cell-based, human; conditions: 10 μM, 1-8 h
In short: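 HeLa plated at 10 × 10^3 per well, grown overnight, then exposed to 10 μM test compound for 1, 2, 4 or 8 h. Washed with PBS and loaded with 10 μM H2DCF‑DA for 30 min. Washed again, phenol red‑free DMEM added, fluorescence read immediately. Three biological replicates.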

[3] = system: HeLa; conditions: read-out: IC50 HeLa; 72 h continuous exposure, MTT assay; cited from earlier work
[4] = system: A2780; conditions: cited from earlier work
[5] = cited from earlier work
[6] = system: HeLa; test: MTT assay, 72 h continuous exposure, HeLa cells; assay type: cell-based, human; conditions: read-out: IC50 HeLa; 72 h continuous exposure, MTT assay
In short: (§1)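 Ovarian lines grown in RPMI with 10% FBS and 1% penicillin/streptomycin; A2780Cis kept on 2 μM cisplatin 3 days each week. HeLa grown in DMEM with the same supplements. 3 × 10^3 cells/well, overnight, then serial dilutions of DMSO stocks (final DMSO ≤0.1%); cisplatin stock in PBS. 72 h continuous exposure, MTT 0.5 mg/mL 3 h, formazan in DMSO, A570 normalised to untreated. IC50 from curves; ≥3 independent experiments.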

[7] = system: A2780; test: MTT assay, 72 h continuous exposure, A2780 cells; assay type: cell-based, human; conditions: read-out: IC50 A2780; 72 h continuous exposure, MTT assay
In short: as §1

[8] = system: A2780cis; test: MTT assay, 72 h continuous exposure, cisplatin-resistant A2780Cis cells; assay type: cell-based, human; conditions: read-out: IC50 A2780cis; 72 h continuous exposure, MTT assay
In short: as §1

[9] = system: HeLa; test: 72 h crystal violet; assay type: cell-based, human; conditions: HeLa and A2780, 72 h
In short: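 Seeding and dosing as for MTT: 3 × 10^3 cells/well, overnight, final DMSO ≤0.1%, 72 h exposure. Wells washed with PBS and fixed in 4% paraformaldehyde for 15 min. Crystal violet stained, dried, dissolved in 96% ethanol and A570 read. IC50 derived from dose–response curves.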

[10] = system: HeLa cells; test: Intracellular distribution between nucleus and cytoplasm, ICP-MS; assay type: cell-based, human; conditions: 10 μM, 24 h exposure
In short: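 5 × 10^6 HeLa per 100 mm plate, grown overnight. Exposed 24 h to 10 μM test compound, with 10 μM cisplatin as comparator. PBS‑washed, trypsinised, counted. Nuclear and cytoplasmic fractions isolated with a commercial kit. Protein measured by BCA assay, metal by ICP‑MS. Three experiments of ≥3 replicates.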

[11] = system: HeLa cells; test: Annexin-V/PI dual staining flow cytometry; assay type: cell-based, human; conditions: 10 μM (0.7 × IC50/24h)
[12] = system: PARP, p53, cleaved caspase 3 in HeLa cells; test: Western blot of apoptosis-related marker proteins; assay type: cell-based, human; conditions: 24 h, cisplatin 10 μM, 1 at 1/4 × IC50 to IC50
In short: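 ~2 million HeLa per 60 mm dish, grown to 80–90% confluency, treated 24 h at 10, 20 or 40 μM. Lysed in RIPA buffer with protease inhibitors. Membranes blocked with 2% skim milk in 0.1% Tween 20 for 30 min. Primary antibody 1:1000 overnight at 4 °C; HRP secondary antibody.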

[13] = system: MEF-Bax/Bak^+/+ and MEF-Bax/Bak^−/− cell lines; test: Cytotoxicity in MEF-Bax/Bak+/+ versus MEF-Bax/Bak−/− cells; assay type: cell-based, murine
[14] = system: A2780cis; conditions: A2780Cis versus wild-type A2780; cited from earlier work
[15] = read-out: IC50 in A2780 cells, reported antitumor activities

O=C(CC(=O)C(F)(F)F)[c-]1cccc1.[Fe+2].c1cc[cH-]c1 [Compound L1, 4,4,4-trifluoro-1-ferrocenylbutane-1,3-dione]
oxidation potential (vs Fc^+/0) [1]: 287 mV | intracellular ROS level (H2DCF-DA) [2]: unable to elevate the level of intracellular ROS | IC50 [3]: 23 µM | IC50 ([4]; read-out: IC50 A2780, 72 h, MTT assay): 11.4 ± 2 µM | pKa [5]: 6.5

O=C1[O][Pt]2([NH][C@@H]3CCCC[C@H]3[NH]2)[O]C1=O [oxaliplatin, reference compound]
IC50 [6]: 2.1 ± 0.3 µM

[Ru(η^6-arene)(PTA)-(4,4,4-trifluoro-1-(4-chlorophenyl)-1,3-butanedionato)]
IC50 [4, 15]: 34.8 µM

[Ru(η^6-arene)Cl(curcuminato)]
IC50 [4, 15]: 23.4 µM

N.N.[Cl][Pt][Cl] [cisplatin, reference compound]
IC50 [6]: 3 ± 0.1 µM | IC50 [7]: 0.8 ± 0.1 µM | IC50 [8]: 6.7 ± 0.1 µM | IC50 from CV assay compared to IC50 from MTT assay [9]: comparable | metal content in nuclear fraction relative to cytoplasmic fraction [10]: equally distributed between the cytoplasm and nucleus | AV^+/PI^− cells (early apoptosis) [11]: 13.4% | apoptosis markers (PARP cleavage, p53, cleaved caspase 3) [12]: cleavage of PARP and sharp upregulation of P53 and cleaved caspase 3 | IC50 in MEF-Bax/Bak^−/− compared to MEF-Bax/Bak^+/+ cells [13]: 2.5 fold | resistance factor, RF [14]: 9.7
